Data reported in ChEMBL document CHEMBL1156597, “Structure-activity relationship of kahalalide F synthetic analogues” (J Med Chem, 2008).

What was measured:
[1] = system: LoVo; assay: Cytotoxicity against human LoVo cells after 48 hrs by SRB assay; format: functional; conditions: for CC50: read-out: LC50 (the source's name)
[2] = system: A549; assay: Cytotoxicity against human A549 cells after 48 hrs by SRB assay; format: functional, cell-based; conditions: Homo sapiens, A549, 48 h
Procedure, shortened: (§1)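 Cells grown in RPMI 1640 with 10% FBS and penicillin/streptomycin at 37 °C and 5% CO₂, trypsinized, then seeded at 5 × 10³/well. After 18 h drug-free attachment, samples in DMSO/EtOH/PBS (0.5:0.5:99) were added for 48 h continuous exposure. Cells were fixed with cold TCA (1 h, 4 °C) and stained with SRB (10 min). Tris-solubilized stain read at 490 nm. Triplicate wells, mean ± SD; GI₅₀ derived.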

[3] = system: SK-MEL-28; assay: Cytotoxicity against human SK-MEL-28 cells after 48 hrs by SRB assay; format: functional, cell-based; conditions: Homo sapiens, SK-MEL-28, 48 h; for CC50: read-out: LC50 (the source's name); procedure, shortened: as §1
[4] = Cytotoxicity against human HeLa-APL cells after 48 hrs by SRB assay; format: functional; procedure, shortened: as §1
[5] = system: K562; assay: Cytotoxicity against human K562 cells after 48 hrs by SRB assay; format: functional; conditions: K562, 48 h; for CC50: read-out: LC50 (the source's name); procedure, shortened: as §1
[6] = system: HeLa; assay: Cytotoxicity against human HeLa cells after 48 hrs by SRB assay; format: functional; conditions: for CC50: read-out: LC50 (the source's name); procedure, shortened: as §1
[7] = system: LNCaP; assay: Cytotoxicity against human LNcaP cells after 48 hrs by SRB assay; format: functional; conditions: for CC50: read-out: LC50 (the source's name); procedure, shortened: as §1
[8] = system: LoVo; assay: Cytotoxicity against human doxorubicin resistant LoVo cells after 48 hrs by SRB assay; format: functional; conditions: for CC50: read-out: LC50 (the source's name); procedure, shortened: as §1
[9] = system: HT-29; assay: Cytotoxicity against human HT29 cells after 48 hrs by SRB assay; format: functional, cell-based; conditions: Homo sapiens, HT-29, 48 h; for CC50: read-out: LC50 (the source's name); procedure, shortened: as §1
[10] = system: SK-BR-3; assay: Cytotoxicity against human SKBR3 cells after 48 hrs by SRB assay; format: functional; conditions: SK-BR-3, 48 h; for CC50: read-out: LC50 (the source's name); procedure, shortened: as §1
[11] = system: DU-145; assay: Cytotoxicity against human DU145 cells after 48 hrs by SRB assay; format: functional, cell-based; conditions: Homo sapiens, DU-145, 48 h; for CC50: read-out: LC50 (the source's name); procedure, shortened: as §1
[12] = Cytotoxicity against human IGROV-ET cells after 48 hrs by SRB assay; format: functional; conditions: for CC50: read-out: LC50 (the source's name); procedure, shortened: as §1
[13] = Cytotoxicity against human IGROV cells after 48 hrs by SRB assay; format: functional; conditions: for CC50: read-out: LC50 (the source's name); procedure, shortened: as §1
[14] = system: PANC-1; assay: Cytotoxicity against human PANC1 cells after 48 hrs by SRB assay; format: functional; conditions: PANC-1, 48 h; for CC50: read-out: LC50 (the source's name); procedure, shortened: as §1

In the case of `C/C=C1\NC(=O)[C@H](Cc2ccccc2)NC(=O)[C@@H](C(C)C)NC(=O)[C@@H]([C@H](C)CC)NC(=O)[C@H](NC(=O)[C@H](NC(=O)[C@H](CCCN)NC(=O)[C@H]2CCCN2C(=O)[C@H](NC(=O)[C@@H](NC(=O)[C@@H](NC(=O)[C@H](NC(=O)CCCC(C)C)C(C)C)C(C)C)C(C)C)C(C)C)[C@H](C)CC)[C@H](C)OC(=O)[C@H](C(C)C)NC1=O`, the GI50 [1] was 276 nM, the TGI [1] was 270 nM and the CC50 [1] was 264 nM. For the same compound, the GI50 [2] was 445 nM, the LC50 [2] was 640 nM and the GI50 ([2]; read-out: GI50) was 258 nM. It also gave a TGI [3] of 178 nM, a GI50 ([3]; read-out: GI50) of 209 nM and a CC50 [3] of 151 nM. For the same compound, the GI50 [4] was 324 nM, the LC50 (concentration giving 50% net cell kill) [4] was 730 nM and the TGI [4] was 467 nM. The GI50 [5] was 718 nM, the TGI [5] was 899 nM and the CC50 [5] was 1100 nM. It also gave a GI50 [6] of 134 nM, a TGI [6] of 124 nM and a CC50 [6] of 116 nM. For the same compound, the GI50 [7] was 334 nM, the TGI [7] was 530 nM and the CC50 [7] was 733 nM. For the same compound, the CC50 [8] was 28 nM, the GI50 [9] was 300 nM and the TGI [9] was 311 nM. It also gave a CC50 [9] of 322 nM, a TGI [10] of 153 nM and a GI50 ([10]; read-out: GI50) of 166 nM. It also gave a CC50 [10] of 75.8 nM, a GI50 [11] of 149 nM and a GI50 ([11]; read-out: GI50) of 175 nM. It also gave a CC50 [11] of 127 nM, a GI50 [12] of 248 nM and a GI50 ([12]; read-out: GI50) of 257 nM. It also gave a CC50 [12] of 64.8 nM, a GI50 [13] of 118 nM and a GI50 ([13]; read-out: GI50) of 183 nM. For the same compound, the CC50 [13] was 55.9 nM, the GI50 [14] was 1120 nM and the TGI [14] was 1260 nM. For the same compound, the CC50 [14] was 1420 nM.

`C/C=C1\NC(=O)[C@H](Cc2ccccc2)NC(=O)[C@@H](C(C)C)NC(=O)[C@@H]([C@H](C)CC)NC(=O)[C@H](NC(=O)[C@H](NC(=O)[C@H](CCCN)NC(=O)[C@H]2CCCN2C(=O)[C@H](NC(=O)[C@@H](NC(=O)[C@@H](NC(=O)[C@H](NC(=O)CCCCCCCCCC)C(C)C)[C@@H](C)O)C(C)C)C(C)C)[C@H](C)CC)[C@H](C)OC(=O)[C@H](C(C)C)NC1=O` gave a GI50 [1] of 287 nM, a TGI [1] of 319 nM and a CC50 [1] of 352 nM. For the same compound, the GI50 [2] was 186 nM, the LC50 [2] was 456 nM and the GI50 ([2]; read-out: GI50) was 160 nM. It also gave a GI50 [3] of 251 nM, a GI50 ([3]; read-out: GI50) of 193 nM and a CC50 [3] of 561 nM. The GI50 [4] was 237 nM, the LC50 (concentration giving 50% net cell kill) [4] was 760 nM and the TGI [4] was 399 nM. The CC50 [5] was 1170 nM, the GI50 [6] was 139 nM and the TGI [6] was 129 nM. For the same compound, the CC50 [6] was 120 nM, the GI50 [7] was 423 nM and the TGI [7] was 586 nM. For the same compound, the CC50 [7] was 720 nM, the GI50 [8] was 96.2 nM and the TGI [8] was 189 nM. It also gave a CC50 [8] of 265 nM, a GI50 [9] of 371 nM and a TGI [9] of 354 nM. For the same compound, the CC50 [9] was 201 nM, the GI50 [10] was 69.9 nM and the GI50 ([10]; read-out: GI50) was 61.4 nM. It also gave a CC50 [10] of 73.6 nM, a GI50 [11] of 188 nM and a GI50 ([11]; read-out: GI50) of 183 nM. The CC50 [11] was 260 nM, the GI50 [12] was 218 nM and the GI50 ([12]; read-out: GI50) was 166 nM. For the same compound, the CC50 [12] was 318 nM, the GI50 [13] was 146 nM and the GI50 ([13]; read-out: GI50) was 218 nM. The CC50 [13] was 196 nM, the GI50 [14] was 1630 nM and the TGI [14] was 1540 nM. For the same compound, the CC50 [14] was 1440 nM.

For `C/C=C1\NC(=O)[C@H](Cc2ccccc2)NC(=O)[C@@H](C(C)C)NC(=O)[C@@H]([C@H](C)CC)NC(=O)[C@H](NC(=O)[C@H](NC(=O)[C@H](CCCN)NC(=O)[C@H]2CCCN2C(=O)[C@H](NC(=O)[C@@H](NC(=O)[C@@H](NC(=O)[C@H](NC(=O)CCCC(C)C)C(C)C)[C@@H](C)O)C(C)C)C(C)C)[C@H](C)CC)COC(=O)[C@H](C(C)C)NC1=O`, the GI50 [1] was 457 nM, the TGI [1] was 513 nM and the CC50 [1] was 620 nM. The LC50 [2] was 1270 nM, the TGI [2] was 1350 nM and the GI50 ([2]; read-out: GI50) was 1440 nM. For the same compound, the TGI [3] was 1500 nM, the GI50 ([3]; read-out: GI50) was 1900 nM and the CC50 [3] was 1180 nM. The GI50 [4] was 1930 nM, the LC50 (concentration giving 50% net cell kill) [4] was 1320 nM and the TGI [4] was 1650 nM. For the same compound, the CC50 [5] was 4460 nM, the CC50 [6] was 1470 nM and the GI50 [7] was 3370 nM. It also gave a TGI [7] of 3360 nM, a CC50 [7] of 2140 nM and a GI50 [8] of 353 nM. For the same compound, the TGI [8] was 367 nM, the CC50 [8] was 384 nM and the GI50 [9] was 983 nM. For the same compound, the TGI [9] was 1540 nM, the CC50 [9] was 1970 nM and the CC50 [10] was 610 nM. The TGI [11] was 5210 nM, the GI50 ([11]; read-out: GI50) was 5040 nM and the CC50 [11] was 5370 nM. It also gave a GI50 [12] of 753 nM, a GI50 ([12]; read-out: GI50) of 620 nM and a CC50 [12] of 663 nM. For the same compound, the TGI [13] was 25100 nM, the GI50 ([13]; read-out: GI50) was 16700 nM and the CC50 [13] was 33800 nM. It also gave a CC50 [14] of 8970 nM.
